Assay results from ChEMBL document CHEMBL3414434, “Exploring the chemical space of ureidothiophene-2-carboxylic acids as inhibitors of the quorum sensing enzyme PqsD from Pseudomonas aeruginosa” (Eur J Med Chem, 2015).
Active and inactive are the calls of the source. The calls are words filed in the database; no cut-off is given here. Starred links: 1 amine or outer side, 2 acyl side, 3 side chain; linkers in the order of their positions; H or OH if unused. Non-standard residues stand in square brackets, D forms with d. Residues, ends and D or L forms follow the SMILES beside them. *: point of attachment. X1 = COc1ccc(-c2cc(N*)c(C(=O)O)s2)cc1; AEEA = NCCOCCOCC(=O)O; CO = O=C([*:1])[*:2]

biological target: T1, 2-heptyl-4(1H)-quinolone synthase PqsD (Pseudomonas aeruginosa) (UniProt A0A0C7ACN7); experiment: Inhibition of recombinant His6-tagged Pseudomonas aeruginosa PqsD expressed in Escherichia coli BL21 (deltaDE3) using anthraniloyl-CoA/beta-ketodecanoic acid as substrate assessed as HHQ formation at 50 uM preincubated for 10 mins followed by substrate addition by HPLC/MS-MS analysis relative to control
T1 sequence (whole entry): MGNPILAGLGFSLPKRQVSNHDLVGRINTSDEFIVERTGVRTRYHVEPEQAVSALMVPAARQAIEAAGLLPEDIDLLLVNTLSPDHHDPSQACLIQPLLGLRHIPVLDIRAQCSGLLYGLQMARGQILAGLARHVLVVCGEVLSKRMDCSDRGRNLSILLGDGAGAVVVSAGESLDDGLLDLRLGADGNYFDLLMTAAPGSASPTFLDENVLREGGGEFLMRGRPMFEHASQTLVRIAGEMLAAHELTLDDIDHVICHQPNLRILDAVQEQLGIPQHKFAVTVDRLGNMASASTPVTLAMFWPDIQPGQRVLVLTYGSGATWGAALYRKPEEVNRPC
Summary of the method: (§1)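 His6-PqsD was expressed in E. coli BL21(DE3) (IPTG, 16 °C, 16 h) and purified by single-step affinity. Assay buffer was 0.05 M MOPS pH 7.0 with 0.005% Triton X-100, plus 0.1 µM enzyme and inhibitor (0.5% DMSO final). After 10 min preincubation at 37 °C, anthraniloyl-CoA was added; β-ketodecanoic acid was the second substrate. HHQ was measured by HPLC-MS against DMSO controls set to 100%.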

inhibition | SMILES
inactive | O=C(Nc1ccsc1C(=O)O)N[C@@H](Cc1ccccc1)C(=O)O
40% | COc1ccc(-c2cc(NC(=O)N[C@@H](Cc3c[nH]cn3)C(=O)O)c(C(=O)O)s2)cc1

system: Pseudomonas aeruginosa; experiment: Binding affinity to recombinant His6-tagged Pseudomonas aeruginosa PqsD/anthraniloyl-CoA complex at 25 to 100 uM by surface plasmon resonance analysis
Summary of the method: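 His6-PqsD on an SPR sensor chip. Running buffer was HEPES pH 7.4, 150 mM NaCl, 5% DMSO, 0.05% polysorbate 20. ACoA (100 µM) was injected for about 40 min to saturate the binding site, then flushed at higher flow for 30 min. Compounds were injected in sequence and equilibrium responses compared with untreated PqsD. Run in duplicate.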

Activity | SMILES
Active | O=C(Nc1cc(-c2ccc(-c3ccc(CO)cc3)cc2)sc1C(=O)O)N[C@@H](Cc1ccccc1)C(=O)O

biological target: T2, 2-heptyl-4(1H)-quinolone synthase PqsD (Pseudomonas aeruginosa, UniProt A0A0C7ACN7); experiment: (§2) Inhibition of recombinant His6-tagged Pseudomonas aeruginosa PqsD expressed in Escherichia coli BL21 (deltaDE3) using anthraniloyl-CoA/beta-ketodecanoic acid as substrate assessed as HHQ formation preincubated for 10 mins followed by substrate addition by HPLC/MS-MS analysis; summary of the method: as §1
T2 sequence (A0A0C7ACN7 whole entry): T1 sequence (whole entry)

IC50 | SMILES
5 µM | COc1ccc(-c2cc(NC(=O)N[C@@H](Cc3c[nH]c4ccccc34)C(=O)O)c(C(=O)O)s2)cc1
2.7 µM | O=C(Nc1cc(-c2ccc(-c3ccccc3)cc2)sc1C(=O)O)N[C@@H](Cc1ccccc1)C(=O)O
30.3 µM | COc1ccc(-c2cc(NC(=O)N[C@@H](CCC(=O)O)C(=O)O)c(C(=O)O)s2)cc1
19 µM | COc1ccc(-c2cc(NC(=O)N[C@@H](CO)C(=O)O)c(C(=O)O)s2)cc1
31.9 µM | COc1ccc(-c2cc(NC(=O)N[C@H](C(=O)O)C(C)C)c(C(=O)O)s2)cc1
7.5 µM | COc1ccc(-c2cc(NC(=O)N[C@@H](Cc3ccccc3)C(=O)O)c(C(=O)O)s2)c(C)c1
33.7 µM | COc1ccc(-c2cc(NC(=O)N[C@@H](CCc3ccccc3)C(=O)O)c(C(=O)O)s2)cc1
0.36 µM | O=C(Nc1cc(-c2ccc(-c3ccc(C(O)c4ccccc4[N+](=O)[O-])cc3)cc2)sc1C(=O)O)N[C@@H](Cc1ccccc1)C(=O)O (stereo not given in full)
21.6 µM | O=C(Nc1cc(-c2ccc(O)cc2)sc1C(=O)O)N[C@@H](Cc1ccccc1)C(=O)O
6.2 µM | O=C(Nc1cc(-c2cccc(-c3ccccc3)c2)sc1C(=O)O)N[C@@H](Cc1ccccc1)C(=O)O
7 µM | COc1ccc(-c2cc(NC(=O)NCP(=O)(O)O)c(C(=O)O)s2)cc1
0.5 µM | COc1ccc(-c2cc(NC(=O)N[C@@H](Cc3ccccc3)C(=O)O)c(C(=O)O)s2)cc1
19.4 µM | O=C(Nc1cc(-c2cccc(-c3ccc(CO)cc3)c2)sc1C(=O)O)N[C@@H](Cc1ccccc1)C(=O)O
13.2 µM | COc1ccc(-c2cc(NC(=O)N[C@@H](CC(N)=O)C(=O)O)c(C(=O)O)s2)cc1
29 µM | COc1ccc(-c2cc(NC(=O)N[C@@H](Cc3ccc(O)cc3)C(=O)O)c(C(=O)O)s2)cc1
0.14 µM | O=C(Nc1cc(-c2ccc(-c3ccc(CO)cc3)cc2)sc1C(=O)O)N[C@@H](Cc1ccccc1)C(=O)O
11.5 µM | COc1ccc(-c2cc(NC(=O)N[C@@H](Cc3ccccc3)C(=O)O)cs2)cc1
3.8 µM | O=C(Nc1cc(-c2ccccc2)sc1C(=O)O)N[C@@H](Cc1ccccc1)C(=O)O
13.8 µM | COc1ccc(-c2cc(NC(=O)N[C@@H](Cc3ccc(Cl)cc3)C(=O)O)c(C(=O)O)s2)cc1
32 µM | COc1ccc(-c2cc(NC(=O)N[C@@H](Cc3ccccc3)C(=O)SCCNC(C)=O)c(C(=O)O)s2)cc1
2 µM | O=[N+]([O-])c1ccccc1CO
7 µM | COc1ccc(-c2cc(NC(=O)NCC(=O)O)c(C(=O)O)s2)cc1
1 µM | O=[N+]([O-])c1ccccc1C(O)c1ccccc1 (stereo not given)

biological target: T1, 2-heptyl-4(1H)-quinolone synthase PqsD (Pseudomonas aeruginosa); experiment: as §2; summary of the method: as §1

SMILES | inhibition
CC[C@H](C)[C@H](NC(=O)[C@H](CCCNC(=N)N)NC(=O)[C@H](CCCNC(=N)N)NC(=O)[C@H](Cc1ccccc1)NC(=O)[C@H](CC(C)C)NC(=O)[C@H](CCCNC(=N)N)NC(=O)[C@H](CCCNC(=N)N)NC(=O)COCCOCCNC(=O)[C@H](Cc1ccccc1)NC(=O)Nc1cc(-c2ccc(OC)cc2)sc1C(=O)O)C(=O)N[C@@H](CC(C)C)C(=O)N[C@@H](CCCNC(=N)N)C(=O)N[C@@H](Cc1c[nH]c2ccccc12)C(=O)N[C@@H](CC(C)C)C(=O)O ({X1-CO}-F[AEEA]RRLFRRILRWL-OH) | Active

system: Pseudomonas aeruginosa PA14; experiment: Inhibition of PqsD in Pseudomonas aeruginosa PA14 assessed as reduction of HHQ level at 250 uM after 16 hrs by UHPLC-MS/MS analysis relative to control

inhibition | SMILES
inactive | COc1ccc(-c2cc(NC(=O)N[C@@H](Cc3ccccc3)C(=O)SCCNC(C)=O)c(C(=O)O)s2)cc1
16% | COc1ccc(-c2cc(NC(=O)N[C@@H](Cc3c[nH]cn3)C(=O)O)c(C(=O)O)s2)cc1

SMILES | inhibition
CC[C@H](C)[C@H](NC(=O)[C@H](CCCNC(=N)N)NC(=O)[C@H](CCCNC(=N)N)NC(=O)[C@H](Cc1ccccc1)NC(=O)[C@H](CC(C)C)NC(=O)[C@H](CCCNC(=N)N)NC(=O)[C@H](CCCNC(=N)N)NC(=O)COCCOCCNC(=O)[C@H](Cc1ccccc1)NC(=O)Nc1cc(-c2ccc(OC)cc2)sc1C(=O)O)C(=O)N[C@@H](CC(C)C)C(=O)N[C@@H](CCCNC(=N)N)C(=O)N[C@@H](Cc1c[nH]c2ccccc12)C(=O)N[C@@H](CC(C)C)C(=O)O ({X1-CO}-F[AEEA]RRLFRRILRWL-OH) | inactive
